Our source for the IC50 and inhibition values is ChEMBL document CHEMBL1165906, “Cytotoxic N-(fluorenyl-9-methoxycarbonyl) (Fmoc)-dipeptides: structure-activity relationships and synergistic studies” (Eur J Med Chem, 2010).

SMILES strings stand for the structures. Active and inactive are the calls of the source. The rule behind the calls is not given here.

A short description of assay [1]: Cytotoxicity against human Hep3B cells after 72 hrs by MTT assay. The class given is functional, cell-based, Hep 3B2. In short, it runs like this:
(§1)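 Freshly trypsinized cells were seeded at 5000–10,000 per well in 96-well plates. Attached cells were given MTT (0.5 mg/ml, 1 h), solubilized in DMSO and read at 550 nm. IC₅₀ came from survival curves as mean ± S.E.M., n = 2.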

The next assay concerns Ca9-22. As to the kind of experiment: Cytotoxicity against human Ca9-22 cells after 72 hrs by MTT assay. In kind it is functional, cell-based. The settings on record: Ca9-22, 72 h. The method, boiled down: (§2)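 Freshly trypsinized cells were seeded at 5000–10,000 per well in 96-well plates. […] Attached cells were given MTT (0.5 mg/ml, 1 h), solubilized in DMSO and read at 550 nm. IC₅₀ came from survival curves as mean ± S.E.M., n = 2.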

In a further assay the test system is MDA-MB-231. As to the kind of experiment: Cytotoxicity against human MDA-MB-231 cells after 72 hrs by MTT assay. In kind it is functional, cell-based. The settings on record: MDA-MB-231, 72 h. In short, it runs like this:
as §2

For another assay, the system named is MCF7. As to the kind of experiment: Cytotoxicity against human MCF7 cells after 72 hrs by MTT assay. In kind it is functional, cell-based. The following applies: MCF7, 72 h. In short, it runs like this: as §2
Another assay concerns A549. Kind of assay: Cytotoxicity against human A549 cells after 72 hrs by MTT assay. In kind it is functional, cell-based. The settings on record: A549, 72 h. The method, boiled down:
as §2

The subject of another assay is HepG2. Kind of assay: Cytotoxicity against human HepG2 cells after 72 hrs by MTT assay. The following applies: HepG2, 72 h. In kind it is functional, cell-based. The method, boiled down:
as §1

For assay [2], the system named is Hepatitis C virus. As to the kind of experiment: Antiviral activity against HCV infected in human Huh7 cells assessed as inhibition of viral replication at 10 uM after 4 days. The following applies: Huh-7, 96 h. The class given is functional, Hepacivirus hominis. In short, it runs like this: (§3)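 Ava5 cells, Huh-7 hepatoma cells carrying a subgenomic HCV replicon, seeded at 5 ×10⁴ per well in 24-well plates and treated for 4 days. Cell extracts were normalized by protein assay and 5 µg was run on 8% SDS-PAGE and transferred to PVDF. Blots were blocked in 5% skim milk and probed for NS3 with GAPDH as loading control. Signals came from HRP secondaries and ECL and were quantified by densitometry.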

In assay [3] the test system is Hepatitis C virus. As to the kind of experiment: Antiviral activity against HCV infected in human Huh7 cells assessed as inhibition of viral replication at 5 uM after 4 days. In kind it is functional, organism-based. The following applies: Hepacivirus hominis, Huh-7. In short, it runs like this:
as §3

For the compound `O=C(N[C@@H](Cc1c[nH]c2ccccc12)C(=O)N[C@H](CO)Cc1ccccc1)OCC1c2ccccc2-c2ccccc21`, the IC50 (in assay [1]; with Ca9-22; with MDA-MB-231; with MCF7) was more than 55 µM in each case.

In the case of `CC(C)[C@H](NC(=O)OCC1c2ccccc2-c2ccccc21)C(=O)N[C@H](CO)Cc1ccccc1`, the IC50 (in assay [1]; in the assay with A549; in the assay with MDA-MB-231; in the assay with MCF7) was more than 55 µM each time.

`CC(=O)OC[C@H](Cc1ccccc1)NC(=O)[C@H](Cc1c[nH]c2ccccc12)NC(=O)OCC1c2ccccc2-c2ccccc21`: the IC50 (in assay [1]; in the assay on MCF7) was more than 55 µM throughout.

As for `O=C(N[C@@H](Cc1ccc2ccccc2c1)C(=O)N[C@@H](CO)Cc1ccccc1)OCC1c2ccccc2-c2ccccc21`, the concentration for half-maximal inhibition (IC50) in the assay with A549, with MDA-MB-231 and with MCF7 was more than 55 µM throughout.

Consider `CC(C)[C@H](NC(=O)OCC1c2ccccc2-c2ccccc21)C(=O)N[C@@H](CO)Cc1ccccc1`, for which the IC50 with A549, with MDA-MB-231 and in the assay with MCF7 was more than 55 µM in each case.

With `CC(=O)OC[C@H](Cc1ccccc1)NC(=O)[C@@H](NC(=O)OCC1c2ccccc2-c2ccccc21)C(C)C`, the IC50 (in assay [1]; with Ca9-22; in the assay on A549; with MDA-MB-231; with MCF7) was more than 55 µM each time.

In the assay with MDA-MB-231, `CC(=O)OC[C@@H](Cc1ccccc1)NC(=O)[C@H](Cc1ccc2ccccc2c1)NC(=O)OCC1c2ccccc2-c2ccccc21` displayed an IC50 of more than 55 µM.

Compound `CC(=O)OC[C@@H](Cc1ccccc1)NC(=O)[C@H](Cc1ccccc1)NC(=O)OCC1c2ccccc2-c2ccccc21` registered an IC50 in the assay with MCF7 of more than 55 µM.

On to `CC(=O)OC[C@H](Cc1ccccc1)NC(=O)[C@H](Cc1ccc(O)cc1)NC(=O)OCC1c2ccccc2-c2ccccc21`, for which the IC50 (in assay [1]; in the assay on Ca9-22; in the assay on A549; in the assay with MDA-MB-231; with MCF7) was more than 55 µM each time.

Consider `COc1cccc2c1C(=O)c1c(O)c3c(c(O)c1C2=O)C[C@@](O)(C(=O)CO)C[C@@H]3O[C@H]1C[C@H](N)[C@H](O)[C@H](C)O1` [DOXORUBICIN], for which the IC50 in the assay with Ca9-22 amounted to 1.3 µM; in the assay with A549, 0.4 µM; in the assay with MDA-MB-231 it was 0.1 µM.

Regarding `O=C(N[C@@H](Cc1ccc(O)cc1)C(=O)N[C@H](COC(=O)c1ccccc1)Cc1ccccc1)OCC1c2ccccc2-c2ccccc21`, the IC50 with HepG2 was more than 55 µM.

With `CC(C)[C@H](NC(=O)OCC1c2ccccc2-c2ccccc21)C(=O)N[C@@H](COC(=O)c1ccccc1)Cc1ccccc1`, the IC50 in the assay on HepG2, in the assay on A549, in the assay on MDA-MB-231 and in the assay on MCF7 was more than 55 µM each time.

In assay [1], `CC(=O)OC[C@H](Cc1ccccc1)NC(=O)[C@H](Cc1ccc2ccccc2c1)NC(=O)OCC1c2ccccc2-c2ccccc21` had an IC50 of more than 55 µM.

In the case of `CC(=O)OC[C@@H](Cc1ccccc1)NC(=O)[C@H](Cc1ccc(O)cc1)NC(=O)OCC1c2ccccc2-c2ccccc21`, the IC50 in the assay on A549, in the assay with MDA-MB-231 and with MCF7 was more than 55 µM each time.

Regarding `O=C(N[C@@H](Cc1ccc(O)cc1)C(=O)N[C@@H](COC(=O)c1ccccc1)Cc1ccccc1)OCC1c2ccccc2-c2ccccc21`, in the assay on Hepatitis C virus [2], the inhibition at 10 µM turned out to be 87%. In addition, the IC50 (in assay [1]; in the assay on HepG2; with MDA-MB-231; in the assay with MCF7) was more than 55 µM throughout. The inhibition result in the assay with Hepatitis C virus [3] is “inactive”.

For the compound `O=C(N[C@@H](Cc1c[nH]c2ccccc12)C(=O)N[C@@H](COC(=O)c1ccccc1)Cc1ccccc1)OCC1c2ccccc2-c2ccccc21`, the inhibition at 10 µM in the assay on Hepatitis C virus [2] turned out to be 72%. The inhibition entry in the assay with Hepatitis C virus [3] is “inactive”.

For `O=C(N[C@@H](Cc1ccc2ccccc2c1)C(=O)N[C@H](COC(=O)c1ccccc1)Cc1ccccc1)OCC1c2ccccc2-c2ccccc21`, the concentration for half-maximal inhibition (IC50) (in assay [1]; in the assay on HepG2; with Ca9-22; in the assay on A549; in the assay on MDA-MB-231; in the assay on MCF7) was more than 55 µM each time.

For the compound `O=C(N[C@@H](Cc1ccc(O)cc1)C(=O)N[C@H](CO)Cc1ccccc1)OCC1c2ccccc2-c2ccccc21`, the IC50 in the assay on A549, with MDA-MB-231 and with MCF7 was more than 55 µM each time.

In the assay on MDA-MB-231, `O=C(N[C@@H](Cc1ccc2ccccc2c1)C(=O)N[C@@H](COC(=O)c1ccccc1)Cc1ccccc1)OCC1c2ccccc2-c2ccccc21` had a 50% inhibitory concentration (IC50) of more than 55 µM.

As to `O=C(N[C@@H](Cc1ccccc1)C(=O)N[C@@H](CO)Cc1ccccc1)OCC1c2ccccc2-c2ccccc21`, the half-maximal inhibitory concentration (IC50) (in assay [1]; with HepG2; with Ca9-22; with A549; with MDA-MB-231; with MCF7) was more than 55 µM each time.

Take `O=C(N[C@@H](Cc1ccccc1)C(=O)N[C@H](CO)Cc1ccccc1)OCC1c2ccccc2-c2ccccc21`: the IC50 (in assay [1]; in the assay on HepG2; in the assay on Ca9-22; with A549; in the assay on MDA-MB-231; with MCF7) was more than 55 µM in each case.

As to `CC(C)[C@H](NC(=O)OCC1c2ccccc2-c2ccccc21)C(=O)N[C@H](COC(=O)c1ccccc1)Cc1ccccc1`, the IC50 (in assay [1]; in the assay on HepG2; in the assay on A549; in the assay with MDA-MB-231; in the assay on MCF7) was more than 55 µM throughout.

`O=C(N[C@@H](Cc1ccccc1)C(=O)N[C@H](COC(=O)c1ccccc1)Cc1ccccc1)OCC1c2ccccc2-c2ccccc21`: the IC50 (in assay [1]; in the assay with HepG2; in the assay on Ca9-22; in the assay with MDA-MB-231; in the assay on MCF7) was more than 55 µM throughout.

As to `O=C(N[C@@H](Cc1ccccc1)C(=O)N[C@@H](COC(=O)c1ccccc1)Cc1ccccc1)OCC1c2ccccc2-c2ccccc21`, the IC50 (in assay [1]; with Ca9-22; in the assay on MDA-MB-231; in the assay on MCF7) was more than 55 µM in each case.

`O=C(N[C@@H](Cc1ccc2ccccc2c1)C(=O)N[C@H](CO)Cc1ccccc1)OCC1c2ccccc2-c2ccccc21`: the IC50 (in assay [1]; in the assay on MDA-MB-231; in the assay with MCF7) was more than 55 µM throughout.

As to `CC(=O)OC[C@H](Cc1ccccc1)NC(=O)[C@H](Cc1ccccc1)NC(=O)OCC1c2ccccc2-c2ccccc21`, the IC50 (in assay [1]; with HepG2; in the assay with Ca9-22; in the assay on MDA-MB-231; with MCF7) was more than 55 µM in each case.
